Insulin prom act = TRM-6 insulin promoter activation; TRM-6 cells, insulin promoter eGFP reporter, imaging; plate-scaled: unstimulated 0, stimulated control 100; activation, % at 2 µM; 0.81% of 130,000 active; AID 1296;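 active means activation at 2 µM above a set limit, confirmed on inspection of the cell images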;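 further: share of cells whose green reporter signal exceeds an intensity cutoff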
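material = TRM-6 human fetal islet cells, insulin promoter–eGFP reporter | input = 1,000 TRM-6 cells seeded per well | benchmarks = stimulated versus unstimulated wells as plate controls | measured by = automated fluorescence imaging of paraformaldehyde-fixed, Hoechst-counterstained cells, green channel | schedule = compound exposure 48 h, 37 °C | reagent = tamoxifen at 0.75 µM added at seeding for reporter induction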
Starred values were filed as active, the others as inactive. Many of the other results were omitted from the sample, so hits are more common in it than they were.

SMILES	Insulin prom act
N#C/C(=C\c1ccc(N2CCOCC2)o1)c1nc2ccccc2[nH]1	142.1*
Cc1ccc(S(=O)(=O)N2CCCCC2C(=O)O)cc1 (stereo not drawn)	0.0
Cn1c(N)c(C(=O)COC(=O)CCC2CCCCC2)c(=O)n(C)c1=O	9.5
Cc1nnc2ccc(N3CCOCC3)nn12	-3.2
Cc1sc2ncn(Cc3ccccc3F)c(=O)c2c1C	0.0
C[N+]1(CCC(=O)c2ccccc2)CCCCC1	-64.3
Cc1ccc(C(=O)NCc2n[nH]c(=S)n2-c2ccccc2)cc1[N+](=O)[O-]	7.7
CC1(C)Nc2ccccc2N(CC(=O)N2CCCCC2)C1=O	0.0
CCOC(=O)C1CCCN(C(=O)Cc2ccc(Cl)cc2)C1 (stereo not drawn)	85.2*
Cn1c(=O)[nH]c(=O)c2c1nc(N1CCOCC1)n2CCCSc1ncccn1	-6.5
COc1cccc(-n2c(SCC(N)=O)nc3c([nH]c4ccccc43)c2=O)c1	252.2*
Cc1cc(NS(=O)(=O)c2ccc(NC(=O)COc3ccc(Cl)cc3)cc2)no1	-5.1
Clc1ccc(Cc2ccc(SCc3ccccc3)nn2)c(Cl)c1	-2.9
COc1ccc(CN2C(=O)c3cccnc3C2Nc2cc(Cl)c(OC)cc2OC)cc1 (stereo not drawn)	135.7*
Cc1cc(C)cc(Oc2ccccc2/C=N\O)c1	223.3*
CCn1c(Cc2ccccc2)nnc1SCC(=O)Nc1ccc(OC)cc1	6.7
COC(=O)Cc1ccc(NC(=O)c2cccs2)cc1	460.0*
CCc1ccc(NC(=S)N2CCN(c3cccc(C(F)(F)F)c3)CC2)cc1	0.0
COc1ccc(CNC(=O)COc2cc(=O)n(C)c3ccccc23)cc1	-6.7
COc1ccc(NC(=O)c2ccc3c(c2)NC(=O)CO3)cc1OC	0.0
Cc1nc(-c2ccccc2)nc2[nH]ccc(=O)c12	-9.6
Cc1ccc(NC(=S)NC(NC(=O)c2ccccc2C)C(Cl)(Cl)Cl)c(C)c1 (stereo not drawn)	-2.9
Cc1cccc(-c2nnc(NC(=O)c3cccs3)s2)c1	2.4
Cc1ccc(O)c(NC(=S)NC(=O)c2ccc(-c3ccc(Cl)cc3)o2)c1	-2.3
CCCS(=O)(=O)c1c(S(=O)(=O)CCC)c2c(C)cccn2c1C(N)=O	-85.7
SMILES	Insulin prom act
CC(=O)Nc1nc2ccccc2n1CCN1CCOCC1	2.8
O=C(Cn1nnc(-c2ccncc2)n1)N(C1CCCCC1)C1CCCCC1	9.1
O/N=C/C1=C(Cl)c2ccccc2CC1	-6.7
CC(C)NC(=O)c1ccc(COCC(F)(F)C(F)F)cc1	80.0*
CC(C)NC(=O)COC(=O)c1cc(Br)ccc1Cl	-3.4
CCN(CC)c1ccc(/C=C(/C#N)c2nc3ccc(C)cc3[nH]2)c(OC(C)C)c1	244.8*
Cc1cc(C)c(C)c(OCC(=O)N2CCOCC2)c1	-2.7
CCc1cc2cc(C)cc(C)c2nc1SCC(=O)Nc1cc(C)on1	118.2
N#CC(C#N)=C1C=C2C=C(N3CCCCCC3)CCC2CC1 (stereo not drawn)	222.6*
CC(=O)Nc1ccc(S(=O)(=O)NCc2ccc(C(=O)NC(C)c3ccccc3)cc2)cc1 (stereo not drawn)	7.1
Cc1ccc(Oc2ncccc2COC(=O)Nc2ccccc2C)cc1	369.2*
O=C(O)CCCn1cc(NC(=O)COc2cc(F)ccc2[N+](=O)[O-])cn1	-7.1
Cc1ccc2nc(-c3ccccc3)nc(SC(C)C(=O)NCc3cccs3)c2c1 (stereo not drawn)	-7.1
COc1cccc(-n2c(SCC(N)=O)nnc2-c2ccncc2)c1	-90.9
Cc1cccnc1NC(=O)C1CCN(S(=O)(=O)c2cccs2)CC1	-3.6
O=C(CCC1COc2ccccc2O1)NCc1ccco1 (stereo not drawn)	176.9
O=C(NCCO)/C(=C\c1ccco1)NC(=O)c1cccs1	9.5
NC(=O)C1(N2CCCCC2)CCN(Cc2ccccc2Cl)CC1	456.3*
CCc1ccc(C2c3[nH]c4ccccc4c3CCN2C(=O)c2cc(C)nn2C)cc1 (stereo not drawn)	4.3
O=C(COC(=O)c1ccccn1)NC1CCCCC1	-2.9
CNC(=O)CSc1nnnn1-c1cc(C)ccc1C	0.0
Cn1ccnc1Sc1ccc(/C=N/NC(=O)c2ccccc2O)cc1[N+](=O)[O-]	6.7
CCOC(=O)C1CCN(C(=O)COc2ccc(Cl)cc2)CC1	0.0
Cc1c(NC(=O)CN2CCCc3ccccc32)c(=O)n(-c2ccccc2)n1C	0.0
CCOc1ccc(C(=O)/C=C/Nc2ccc(S(=O)(=O)N=C(N)N)cc2)cc1	-8.8
SMILES	Insulin prom act
CCS(=O)(=O)NCC(c1cccnc1)N1CCN(c2ccc(F)cc2)CC1 (stereo not drawn)	7.1
CCc1nnc(NC(=O)C2CCCCN2S(=O)(=O)c2ccccc2)s1 (stereo not drawn)	5.9
COc1cccc(C(C(=O)NC2CCCC2)N(Cc2ccccc2OC)C(=O)c2ccco2)c1 (stereo not drawn)	214.3
O=C(Nc1nccc(-c2cccs2)n1)c1ccccc1Cl	-3.3
O=C1CC(N2CCC(c3nc4ccccc4o3)CC2)C(=O)N1Cc1cccs1 (stereo not drawn)	-10.8
Cc1nc2ccc(S(=O)(=O)NC(C(=O)NCc3cccs3)C(C)C)cc2s1 (stereo not drawn)	250.0*
O=S(=O)(c1cc(F)cc(F)c1)N1CCN(c2ncccn2)CC1	-6.7
c1ccc(CC2CCN(Cc3nc(-c4ccccc4)no3)CC2)cc1	-18.5
CC1=CC(C)(C)N2C(=O)C3(N=C(N)NC(Nc4ccccc4)=N3)c3cc(C)cc1c32 (stereo not drawn)	481.3*
O=C(NCc1ccccn1)C(=O)NN=C1CCCCCCC1	8.1
COc1ccc([N+](=O)[O-])cc1NC(=O)CCN1CCN(CCO)CC1	-6.7
O=S(=O)(NC1CCCCC1Nc1ccccc1)c1ccccc1 (stereo not drawn)	-3.3
O=C1CC(N2CCC(c3nc4ccccc4o3)CC2)C(=O)N1c1ccc(Cl)cc1 (stereo not drawn)	7.1
CCc1ccc(N(C(=O)c2csnn2)C(C(=O)NC(C)(C)C)c2cccnc2)cc1 (stereo not drawn)	-4.3
CCOC(=O)Cn1c(C)nc2c(C(=O)OCC)sc(C)c2c1=O	76.3*
O=S(NC1CCCCC1)C12CC3CC(CC(C3)C1)C2 (stereo not drawn)	0.0
COc1ccc(-c2nnc(SCC(=O)NCc3cccs3)n2CC(C)C)cc1	126.7
CC(C)c1nc2cc3ccccc3cc2[nH]1	-85.7
O=C(NC12CC3CC(CC(C3)C1)C2)c1ccc(-c2ccccc2Cl)o1	219.4*
CCOCCCNC(=O)C(c1ccccc1)N(Cc1ccc2c(c1)OCO2)C(=O)CNC(C)=O (stereo not drawn)	0.0
C[N+]1(CC(=O)Nc2ccc(F)cc2)CCN(C(=O)c2ccco2)CC1	-2.7
COc1ccc(C2=NO[C@@H]3[C@@H]4C[C@@H]([C@H]5C(=O)N(C)C(=O)[C@@H]45)[C@H]23)cc1	-6.5
COc1ccc(/C=N/NC(=O)c2ccc(Br)o2)cc1Cn1cc([N+](=O)[O-])cn1	0.0
COc1cc(NC(=O)c2ccc3c(c2)OCO3)c2ncccc2c1	411.8*
O=C(NCc1ccccc1)c1csc2c1CCCC2	0.0
SMILES	Insulin prom act
CCC(C)NC(=O)Cn1c(-c2ccccc2)cc(C(C)=O)c1C (stereo not drawn)	0.0
O=C(Nc1cccc2cccnc12)c1ccc2c(c1)OCCO2	6.9
CCN(C(=O)CSc1nnc(-c2ccncc2)n1Cc1ccccc1)C1CCS(=O)(=O)C1 (stereo not drawn)	6.7
Cn1c(CN2CCCC2)nc2cc(NC(=O)c3cccs3)ccc21	0.0
Nn1c(SCC(=O)Nc2ccc3c(c2)OCO3)nnc1-c1ccccc1	-5.6
CSc1ccccc1C(=O)Nc1cccc(C(C)O)c1 (stereo not drawn)	-7.1
CC(=O)c1ccc2c(c1)CC(C)C(=O)N2C (stereo not drawn)	-8.3

Assay outcomes as filed in PubChem.
